Sampled rows, rich in hits. Any-hit rate of the full collection: about 1.4%.
H9c2 protect: cardioprotection against H2O2-induced cell death, primary screen, uHTS, H9c2 cells, ATPLite luminescence; H9c2 cardiomyocytes, H2O2 injury protection, 2 h; protection from H2O2 cell death, % at 20 µM; AID 588492, 2011; hit rate 0.63% among 360,000;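 active = compounds giving at least 50% protection of heart cells from peroxide-induced death in the single-dose screen, raw or plate-pattern-corrected value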;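 also: 0% = DMSO wells with peroxide and 100% = DMSO wells without peroxide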
DDE Tn6 FP inh: inhibitors of Tn6 peptide binding to fibrin DD(E), primary screen, biochemical, fluorescence polarization, human fibrin, Tn6 probe; inhibition, % at 8.3 µM; Fibrinogen beta chain (Homo sapiens), P02675; AID 720509, 2013; hit rate 0.21% among 370,000; Fibrin DD(E) TRITC-Tn6 fluorescence polarization displacement;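 active = inhibition above a per-campaign cutoff: mean of compounds within control limits plus 3 SD, cut at about 15% in these data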;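 also: 0% = median of all compound wells on the plate and 100% = blocking peptide control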
Target sequence (P02675 whole entry, looked up): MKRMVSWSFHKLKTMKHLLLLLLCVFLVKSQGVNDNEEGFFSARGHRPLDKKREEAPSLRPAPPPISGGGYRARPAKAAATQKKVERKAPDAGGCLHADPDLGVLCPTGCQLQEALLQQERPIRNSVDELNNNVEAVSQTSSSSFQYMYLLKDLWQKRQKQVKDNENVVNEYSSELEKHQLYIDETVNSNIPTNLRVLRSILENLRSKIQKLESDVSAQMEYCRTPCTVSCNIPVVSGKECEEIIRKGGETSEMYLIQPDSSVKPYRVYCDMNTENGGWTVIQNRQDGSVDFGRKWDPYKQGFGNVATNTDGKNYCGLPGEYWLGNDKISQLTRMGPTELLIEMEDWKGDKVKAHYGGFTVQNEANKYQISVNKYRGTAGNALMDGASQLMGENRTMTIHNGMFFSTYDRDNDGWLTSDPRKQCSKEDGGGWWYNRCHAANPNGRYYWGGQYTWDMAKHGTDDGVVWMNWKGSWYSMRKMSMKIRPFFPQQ
H9c2 TAG inh: inhibitors of triacylglycerol accumulation, primary screen, cell-based, uHTS, fluorescence, H9c2; AID 651582, 2012; H9c2 cells, Nile Red lipid (TAG) fluorescence; cells loaded with 200 µM oleic acid; hit rate 0.66% among 230,000; inhibition, % at 12.5 µM;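 active = pattern-corrected inhibition of lipid staining of at least 50% with the nuclear-stain viability signal not falling by more than 50%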;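 also: 0% = DMSO wells and 100% = triacsin C control wells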
DAGLB inh: DAGLB lipase inhibitors, primary screen, biochemical, fluorescence, HTS. Diacylglycerol lipase-beta (Homo sapiens), Q8NCG7. HEK293T DAGLB membrane lysate, EnzChek fluorogenic substrate. inhibition, % at 5.17 µM. hit rate 0.059% among 340,000; in the data active = inhibition above about 34%;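 also: 0% = enzyme with vehicle and 100% = wells lacking enzyme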
DDE Tn7 FP inh: inhibitors of Tn7 peptide binding to fibrin DD(E), primary screen, biochemical, fluorescence polarization, human fibrin, Tn7 probe; Fibrinogen beta chain (Homo sapiens), P02675; FP displacement of FITC-Tn7 peptide from fibrin DD(E); 0% = median of compound wells per plate; inhibition, % at 8.3 µM; hit rate 0.13% among 370,000; AID 720508, 2013;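 active = inhibition above the mean of compounds falling within the control limits plus 3 SD of them, cut at about 14% in these data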;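 also: 0% = plate median of compound wells and 100% = 10 µM Aha-Tn7 peptide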
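system = human fibrin DD(E) protein | quantity = DD(E) 2 µM final | medium = Tris/NaCl/CaCl2 buffer, pH 7.8 | also added = labelled Tn7 tracer, 0.1 µM | compound dosing = single point at 8.3 µM | timing = compound with protein 10 min, then 3 h after probe, room temperature | signal = FP measurement | benchmarks = Aha-Tn7 high control | repeats = one replicate per compound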
MT1-MMP act inh: blockers of MT1-MMP proenzyme processing, primary screen, HT1080 RFP-PRO-GFP cells, GFP/RFP fluorescence; Matrix metalloproteinase-14 (Homo sapiens), P50281; GFP/RFP ratio fluorescence, overnight; percent of plate control window, DMSO zero; GFP/RFP ratio change, % at 20 µM; hit rate 0.061% among 360,000; AID 651647, 2012;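 active = GFP/RFP ratio change of at least 30% with cell ATP level not reduced by more than half and red fluorescence within 50% of control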
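Test system: HT1080 cells expressing an RFP-PRO-GFP fluorescent reporter construct / Compound dosing: single-point 20 µM compound, 1% DMSO / Schedule: cells overnight before dosing, compound overnight, 37 °C, 5% CO2 / Evaluation: GFP/RFP fluorescence ratio / Control set: DMSO and RFP-L50D-GFP cell wells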
TAG conf: triacylglycerol accumulation inhibitors, retest, confirmation, cell-based, single concentration, Nile Red fluorescence, H9c2. shares compounds with H9c2 TAG inh. H9c2 lipid accumulation; cells loaded with 200 µM oleic acid. inhibition, % at 12.5 µM. hit rate 71% among 990;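 active = mean inhibition across replicates of 40% or more; inactive = mean inhibition below 40%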;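 also: plate controls were DMSO only wells for no effect and Triacsin C treated wells for full effect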
* = called active by the depositor; · = not tested or not shown; ! = not confirmed by another sample.

SMILES | H9c2 protect | DDE Tn6 FP inh | H9c2 TAG inh | DAGLB inh | DDE Tn7 FP inh | MT1-MMP act inh | TAG conf
CN(C)CCCn1c(=O)n(C2CCCCC2)c(=O)c2c3c(sc21)CCCCC3 | 7 | -3 | 59* | 1 | 7 | -20 | 72*
COc1cccc(Cn2c3ccc(NC(=O)CCc4ccc(F)cc4)cc3c(=O)n2C)c1 | -2 | 2 | 52* | · | -2 | 12 | 69*
CCN(CC)c1ccc(/C=C2\CCC(/C=C(\C#N)C(=O)Nc3ccccc3F)=C2N2CCOCC2)cc1 | -15 | 12 | · | -2 | 7 | 69 | ·
COc1ccc(-c2cc(CNc3nc(NC(C)C)nc4cc(-c5ccccc5)sc34)on2)cc1 | -28 | -2 | 96* | · | -8 | -32 | 79*
CCc1c(C)nc(Nc2nc(C)c3cc(OC)ccc3n2)[nH]c1=O | 20 | -8 | 29 | 1 | 2 | 8 | ·
O=C(Nc1ccc(F)cc1)c1cc(Cl)sc1Cl | 0 | 1 | 52* | 0 | 0 | -5 | -4
O=C(N[C@@H]1CCCc2c1cnn2-c1ccc(F)cc1F)c1ccccn1 | · | -8 | · | · | 0 | · | ·
CCOC(=O)[C@@]12CCCC3=C1N(CCC3)C(=O)[C@H]2CC(=O)NCCCN1CCCC1=O | · | 4 | · | · | 2 | · | ·
COc1cc(CC(=O)OCC(=O)c2ccc3c(c2)OCCO3)cc(OC)c1OC | -1 | 0 | 68* | -4 | 0 | 16 | 49*
COc1ccc2[nH]c3c(c2c1)CCN1C(=O)C(CC(=O)NCC24CC5CC(CC(C5)C2)C4)C[C@H](C(=O)N(C(C)C)C(C)C)[C@@]31C (some centres undefined) | 3 | 4 | 51* | -6 | 5 | 3 | 59*
CN(C)c1cccc2c1C(=O)c1ccccc1C2=O | -7 | -9 | 9 | 24 | -8 | 17 | ·
CCn1c2ccccc2c2cc(NC(=O)CSc3nnc(-c4ccccc4)n3Cc3ccco3)ccc21 | · | 1 | · | · | 3 | · | ·
COc1ccc(CCn2c(-n3nc(C)cc3C)nc3c2c(=O)[nH]c(=O)n3C)cc1 | 0 | 6 | 54* | 0 | -5 | -1 | 62*
COC(=O)C1=C(C)N(Cc2ccccc2)C(=NCc2ccccc2)N[C@H]1c1ccccc1 | -14 | 2 | 105* | -1 | 2 | -1 | 53*
CCOC(=O)Cc1ccc(Nc2nc3cc(-c4sccc4C)sc3c(=O)n2C)cc1 | -12 | 0 | 51* | · | 1 | 1 | 71*
Clc1ccc(-c2csc(NNC3=NCCCCC3)n2)cc1 | -10 | -13 | 148* | 0 | -4 | 11 | 132*
CC(C)CNc1ccc2c(c1)OC[C@H](C)NS2(=O)=O | · | -5 | · | · | -5 | · | ·
CCCCCc1cc(=O)oc2c(C(CCN3CCN(c4ccccc4)CC3)c3ccc4c(c3)OCO4)c(OC)cc(OC)c12 (centres undefined) | -11 | 4 | 65* | -6 | 2 | -4 | 74*
COc1ccc2cc3cc(C(=O)NCCN4CCN(c5ccccc5F)CC4)oc3nc2c1 | 48 | 1 | 43 | -4 | 3 | 24 | ·
O=C(COc1ccc(Br)cc1CNC1CCCCC1)NCCc1ccccc1 | -13 | 8 | 59* | 2 | -3 | 3 | 39
COc1ccc(C2c3cc4c(cc3OC(N3CCOCC3)C2C)OCO4)c(OC)c1 (centres undefined) | -5 | -4 | 55* | -4 | 3 | 6 | 75*
O=C(OCCCN1CCC2(CCC(c3ccccc3)CC2)C1=O)c1ccccc1 (centres undefined) | · | 5 | · | · | -2 | · | ·
Cc1ccc2nc(-c3ccc(NC(=O)CSc4nnc(-c5ccccc5)n4Cc4ccco4)cc3)sc2c1 | · | -9 | · | · | -1 | · | ·
O=[N+]([O-])c1ccccc1/C=C/C=N/Nc1ccc(S(=O)(=O)Nc2ccc(Cl)cc2)cc1[N+](=O)[O-] | -15 | -2 | 58* | 6 | 1 | 8 | 52*
CCCc1ccc(-c2cc(C(=O)N3CCN(c4ccccn4)CC3)c3ccccc3n2)cc1 | -18 | -2 | -7 | -5 | 1 | 0 | ·
SMILES | H9c2 protect | DDE Tn6 FP inh | H9c2 TAG inh | DAGLB inh | DDE Tn7 FP inh | MT1-MMP act inh | TAG conf
Cc1ccc(S(=O)(=O)NC2=C(N3CCN(c4ccccc4F)CC3)C(=O)c3ccccc3C2=O)cc1 | -13 | 0 | 68* | 5 | 1 | 9 | 78*
Cc1sc(NC(=O)c2cccc([N+](=O)[O-])c2)c(C(N)=O)c1-c1ccc(C(C)(C)C)cc1 | -13 | 5 | 82* | -1 | 2 | -5 | 30
CCOc1ccc(NC(=O)Cn2nnc(-c3ccccc3NC(=O)C3CC3)n2)cc1 | -3 | 9 | 72* | -3 | 4 | -7 | 40
Cc1nc2ccccc2c(=O)n1CCc1ccccc1 | 2 | 2 | · | 0 | -3 | -5 | ·
Cc1cccc(NC(=O)COc2cccc3c2CCN(C)C3=O)c1 | 5 | 6 | 8 | 2 | 2 | 6 | ·
CCCC(C(=O)NC(C)(C)C)N(Cc1ccccc1)C(=O)c1snc(C(N)=O)c1N (centres undefined) | 5 | -4 | 69* | 2 | 6 | 1 | 0
Cc1ccc(C(=O)Nc2cccc(C(F)(F)F)c2)cc1NC(=O)c1ccno1 | 3 | -1 | 20 | -2 | -2 | -6 | ·
COc1cc(C(CCN2CCCCC2)c2c(OC)cc(OC)c3c(-c4ccccc4)cc(=O)oc23)cc(OC)c1OC (centres undefined) | -19 | -3 | 58* | 0 | 0 | 7 | 52*
Nc1nc2c(ncn2[C@@H]2O[C@H](C(=O)N[C@H](Cc3ccccc3)C(=O)NCc3ccccc3)[C@@H](O)[C@H]2O)c(=O)[nH]1 | · | 1 | · | · | -5 | · | ·
CCS(=O)(=O)N1Cc2cc(C(=O)N(C)C)nc(-c3cccc(-c4ccc(F)cc4)c3)c2[C@H]1CCO | · | 2 | · | · | -1 | 3 | ·
COC(=O)C1=C(C)NC(C)=C(C(=O)OC)C1c1cc2cc(C)ccc2[nH]c1=O | 3 | -1 | -43 | 2 | -6 | 2 | ·

Assay outcomes: PubChem BioAssay, several laboratories
